# The list is not random: actives were taken first. Their share in the collection is about 12%.
# Diaphorase act: diaphorase activation or chemical reduction counter-screen. AID 1229. activation factor at 20 µM. actives 0.005% (n = 190,000). Diaphorase/resazurin coupled assay, resorufin fluorescence, 16 min; active compounds read high; 1 = vehicle wells, 0 = NADH-free wells;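 active means diaphorase activity raised at least twofold by the compound at 20 µM; inactive means activation factor below 2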
#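 Material: purified diaphorase enzyme from Clostridium kluyveri; Also added: 0.114 mM NADH and 0.1 mM resazurin, final amounts; Doses: single compound dose of 20 µM, 1% DMSO final; Times: 16 min enzyme reaction, ambient temperature; Detection: resorufin fluorescence, excitation 544 nm, emission 590 nm; Measure: increased resorufin signal from activators or reducing compounds.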
# Diaph inh CS: inhibits diaphorase or chemically oxidizes, flagging diaphorase assay artifacts | AID 1217 | inhibition, % at 20 µM | diaphorase resazurin-to-resorufin fluorescence, NADH, 16 min; bacterial (C. kluyveri) enzyme, not human | actives 0.69% (n = 190,000);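 active means primary screen inhibition at 20 µM above a set limit, cut at about 50% in these data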;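 further: plate controls were DMSO with full reaction for no effect and wells lacking NADH for full effect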
#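 Benchmarks: positive control wells lacking NADH, neutral wells with DMSO only. System: bacterial diaphorase enzyme (C. kluyveri). Input: 0.14 U/mL diaphorase, enzyme working solution. Detection: resorufin fluorescence, excitation 544 nm, emission 590 nm. Times: 16-min room-temperature incubation before reading.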
# ROMK mod: modulators of human ROMK potassium channel; Tet-inducible ROMK, thallium flux fluorescence; actives lie on both sides; actives 2% (n = 130,000); B-score at 10 µM; P48048;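 active means signal ratio slope over the read window, or its plate-corrected B-score, at least 3 SD from the plate mean, either direction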;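 further: B-score of the F/F0 ratio slope over 7 to 12 s after thallium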
# Target sequence (P48048 whole entry, looked up): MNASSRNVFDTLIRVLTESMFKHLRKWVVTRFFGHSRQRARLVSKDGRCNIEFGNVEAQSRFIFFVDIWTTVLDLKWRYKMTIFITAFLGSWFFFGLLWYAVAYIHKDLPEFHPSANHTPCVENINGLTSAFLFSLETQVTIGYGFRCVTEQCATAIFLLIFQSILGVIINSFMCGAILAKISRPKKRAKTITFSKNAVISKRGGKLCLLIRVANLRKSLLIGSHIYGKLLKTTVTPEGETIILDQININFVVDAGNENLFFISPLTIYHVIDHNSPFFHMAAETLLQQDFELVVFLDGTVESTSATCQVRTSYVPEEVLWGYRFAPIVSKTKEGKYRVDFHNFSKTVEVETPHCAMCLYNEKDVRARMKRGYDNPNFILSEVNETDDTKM
# Lmaj promast: reduces viability of Leishmania major promastigotes. resazurin fluorescence viability. inhibition, % at 10 µM. actives 9% (n = 200,000). AID 1063; in the data active means inhibition above about 50%;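 further: promastigotes grown with compound for 44 hours at 28 °C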
# KCC2 mod: modulates chloride dependent transport by human KCC2; B-score of Tl+ flux slope (higher = more flux/activation; lower = inhibition) at 10 µM; KCC2 cells, thallium flux FluoZin-2 fluorescence; actives 2.2% (n = 190,000); Q9H2X9; AID 1456;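 active means thallium flux slope and its plate-corrected score both differing from the plate sample mean at a set confidence after two filtering rounds, in either direction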;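 further: slope of fluorescence scaled to starting intensity during 10 to 20 s after thallium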
# WT yeast gro inh: growth inhibition of WT yeast, mitochondrial fusion screen; mitochondrial fusion phenotypic screen, WT strain; inhibition, % at 10 µM; actives 2.1% (n = 190,000); in the data active means inhibition above about 58%; tested in S. cerevisiae
# * hit, by the source's call; nt = not tested or not shown.
SMILES,Diaphorase act,Diaph inh CS,ROMK mod,Lmaj promast,KCC2 mod,WT yeast gro inh
CC(C)CC(=O)N1CC(C)N(C(=O)CC(C)C)CC1C (stereo not given),0.9,11.0,1.08,-3.9,0.291,-4.7
COc1ccc(CNC(=O)COC(=O)CCCOc2ccc(Cl)cc2Cl)cc1,0.8,16.3,nt,-8.4,-0.421,-6.1
COc1ccc(C2=Nn3c(nnc3-c3ccccn3)SC2)cc1,1,2.2,1.78,-1.8,-1.46,0.6
CC(C)C(NS(=O)(=O)c1cccc2nsnc12)C(=O)NCc1ccc2c(c1)OCO2 (stereo not given),1,0.8,nt,100.0*,-0.0173,-7.4
CN=c1scc(-c2ccccc2Br)n1/N=C/c1ccc[nH]1,0.8,15.1,1.43,14.5,-0.136,72.6*
O=C(c1ccc2[nH]c3c(c2c1)CCCC3)N1CCN(c2ccc(F)cc2)CC1,0.8,18.3,nt,60.1*,0.0322,73.8*
CCc1cccc(NC(=O)CCSCCC(=O)Nc2cccc(CC)c2)c1,0.9,9.7,-1.03,-3.1,nt,3.5
CCC(C)[C@@H](N)C(=O)N/N=C/c1ccc2ncccc2c1 (stereo not given in full),0.9,9.9,nt,22.7,1.29,-6.1
CN(C)c1cccc(C(=O)OCC(=O)Nc2nccs2)c1,0.9,10.7,-0.716,28.6,0.387,-1.4
CN(C)CCn1c(=N)n(CC(O)c2ccc(Cl)c(Cl)c2)c2ccccc21 (stereo not given),1,-1.5,-0.896,100.2*,nt,1.2
CCn1c(=N)n(CC(O)COc2cccc(C)c2)c2ccccc21 (stereo not given),1.1,-5.7,-3.21,57.9*,-1.33,-2.4
OCc1nc2ccccc2n1CC(O)COc1ccccc1 (stereo not given),1,-0.4,nt,-3.9,-0.458,-0.5
Cc1cc(/C=C2/SC(=O)NC2=O)c(C)n1-c1ccc(N2CCOCC2)cc1,0.9,11.4,-0.0825,56.9*,-0.383,11.0
CCc1c(C)nc2ncnn2c1N1CCC(C(=O)NCc2cccc(OC)c2)CC1,0.9,8.7,nt,-6.1,0.00292,1.2
CCNC(=S)SCCOc1ccc(C)cc1,1,0.0,1.92,57.1*,-0.679,1.8
COc1ccc(-c2cc(C(=O)N3CCN(c4ncccn4)CC3)c3ccccc3n2)c(OC)c1,0.9,12.9,nt,18.9,-1.33,59.1*
CCN(CC)CCc1c(C)[nH]c(C(=O)OCc2ccccc2)c1C,1,3.3,-0.541,100.1*,nt,-13.7
CCN1C(=O)c2cccc3c(S(=O)(=O)Nc4ccccc4)ccc1c23,1,1.6,nt,11.2,-0.623,nt
CCCCCC(=O)Nc1nc(C)c(-c2csc(Nc3ccc(Cl)cc3)n2)s1,0.8,15.6,nt,28.6,0.00329,51.6
CCn1c(C)nc2cc(C(=O)N/N=C/c3ccc(OC)c(O)c3)ccc21,0.9,11.2,nt,63.2*,-0.241,7.8
CCCCn1c(Nc2ccccc2)nc2ccccc21,0.9,12.8,-0.559,0.9,0.312,-2.7
CC(Oc1ccc(Cl)cc1Cl)C(=O)NN=C1CCN(C)CC1 (stereo not given),0.9,8.3,nt,-3.6,0.63,-1.8
O=C(NC1CCCCC1)C(c1ccc2ncccc2c1)N(Cc1cccs1)C(=O)c1cccs1 (stereo not given),1,-1.5,nt,49.4,-0.918,-4.1
CC1=CC(C)(C)N2C(=O)C3(C(C#N)=C(N)Oc4cc(O)ccc43)c3c(C)c(C)cc1c32 (stereo not given),0.7,28.3,-1.73,53.7*,nt,6.9
O=C(Nc1nc(-c2ccc(F)c(F)c2)cs1)c1cc([N+](=O)[O-])ccc1N1CCOCC1,0.8,15.4,nt,-1.4,-0.265,9.3
SMILES,Diaphorase act,Diaph inh CS,ROMK mod,Lmaj promast,KCC2 mod,WT yeast gro inh
O=C(O)c1cccc(NS(=O)(=O)c2ccc(-c3ccc(S(=O)(=O)Nc4cccc(C(=O)O)c4)cc3)cc2)c1,0.5,50.9*,0.161,-14.4,-0.0122,-13.9
Cc1ccc(N2C(=O)C3C4C=CC(CNC(=S)N5CCN(c6ccccn6)CC5)(O4)C3C2=O)cc1 (stereo not given),0.8,20.0,-0.485,3.5,0.74,21.6
CC1CN(C2CCN(S(=O)(=O)c3ccc(F)cc3)CC2)CC(C)O1 (stereo not given),0.8,18.3,1.1,91.0*,1.59,42.8
O=C(Cc1ccccc1)N1CCC(c2nc(-c3ccc(F)cc3)no2)CC1,0.9,11.6,-2.67,-8.1,-4.19,-2.8
CCCCC(=O)NC(c1ccco1)c1c(O)ccc2ccccc12 (stereo not given),0.6,40.5,-0.134,67.2*,0.167,-0.7
COc1cc2c(cc1OC)-c1cc3ccc4c(c3c[n+]1CC2)OCO4,0.9,8.1,nt,12.8,0.259,60.0*
CCCOc1ccc2c3c(c(=O)oc2c1OCCC)CCCC3,0.9,10.8,nt,54.4*,-1.01,6.6
CC(NC(=S)NCc1ccc(F)cc1)C12CC3CC(CC(C3)C1)C2 (stereo not given),0.9,5.8,nt,13.4,1.65,77.4*
N#C/C(=C/c1cccs1)c1nc2ccccc2[nH]1,1,-2.2,nt,85.3*,-0.724,1.7
CC(C)CN1CN(Cc2ccccc2)CNC1=S,0.9,11.5,0.179,-6.1,-0.426,-5.4
COC(=O)C1=C(C)NC2=C(C(=O)CCC2)C1c1cn(Cc2ccc(Cl)cc2Cl)nc1-c1ccccc1 (stereo not given),0.8,18.5,nt,56.8*,-1.24,-8.5
O=C(N/N=C/c1ccc([N+](=O)[O-])s1)c1cccc(Br)c1,0.9,12.5,-0.912,100.4*,2.51,-2.4
O=c1c2sc3nc(N4CCOCC4)c4c(c3c2ncn1Cc1ccco1)CCCC4,nt,nt,0.201,nt,nt,nt
O=C(CCS(=O)(=O)c1ccccc1)Nc1nccs1,0.8,16.5,nt,13.4,0.409,13.3
N#C/C(=C\c1ccc(Cl)cc1)c1nc2ncccc2[nH]1,0.8,16.0,-2.21,78.8*,0.365,45.3
Cc1cccc(N=Nc2c(C)nn(-c3ccccc3)c2N)c1C,0.7,30.5,-0.0183,13.3,0.6,83.3*
O=C(Cc1csc(Nc2nc(=S)[nH]c3ccccc23)n1)NCc1ccc(Cl)cc1,1.1,-5.5,nt,47.6,5.88*,2.9
COc1ccc(CN(CCC(c2ccccc2)C2CCOC(C)(C)C2)C(C)=O)cc1 (stereo not given),0.9,11.4,-1.12,83.4*,-0.84,15.5
CS(=O)(=O)N1CCN(C2Cc3ccccc3C2)CC1,0.9,12.9,-0.166,36.1,0.19,-9.4
CC(C)(C)NS(=O)(=O)c1ccc(CCC(=O)Nc2cc(Cl)ccc2Oc2ccccc2)cc1,0.7,28.2,-0.649,98.0*,-0.856,12.4
COc1cc2c(cc1OC)C1Cc3ccc(OC)c(OC)c3CN1CC2 (stereo not given),0.9,9.4,nt,94.8*,-1.06,-17.8
COc1ccc(-n2nc(C(=O)NCC(=O)NCC3COc4ccccc4O3)c3ccccc3c2=O)c(OC)c1 (stereo not given),0.8,20.9,-0.683,-13.3,-0.23,-3.1

# Screening data deposited in PubChem BioAssay by several laboratories.
